# Test results published in ChEMBL document CHEMBL1147212, “Quinone reductase induction activity of methoxylated analogues of resveratrol” (2007).
# Active and inactive are the calls of the source. No cut-off for these calls is given here.
# Tested on: not listed separately
# Experiment: ABTS radical scavenging activity assessed as trolox equivalent antioxidant capacity
# Assay type: functional
# Settings: not given
# Summary of the method: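 ABTS radical cation diluted in PBS pH 7.4 to absorbance 0.700 (±0.02) at 734 nm, 25 °C. Compound added from ethanol stock. Absorbance decrease read at 1, 3 and 5 min. Percent reduction at 5 min plotted against concentration ([…] as printed); slope divided by Trolox slope gives TEAC. Run at least three times on separate occasions.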
row,SMILES,Activity
1,COc1ccc(/C=C/c2ccc(OC)c(O)c2)cc1,1.29
2,COc1ccc(/C=C/c2cc(O)cc(O)c2)cc1 [RESVERATROL 4'-METHYL ETHER],2.49
3,COc1ccc(/C=C\c2cccc(O)c2)cc1,1.04
4,COc1ccc(/C=C\c2cc(O)cc(O)c2)cc1,1.86
5,Oc1ccc(/C=C/c2cc(O)cc(O)c2)cc1 [RESVERATROL],2.74
6,Oc1cc(O)cc(/C=C/c2ccccc2)c1 [PINOSYLVIN],2.04
7,COc1ccc(/C=C\c2ccc(OC)c(O)c2)cc1,1.11
8,COc1ccc(/C=C/c2cccc(O)c2)cc1,1.11

# Tested on: not listed separately
# Experiment: Cytotoxicity against mouse Hepa 1c1c7 cells assessed as cell viability at 12.5 uM after 24 hrs by MTT assay
# Assay type: functional
# Settings: Hepa-1c1c7, 24 h, read-out: Activity
# Summary of the method: (§1)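 Hepa 1c1c7 murine hepatoma cells exposed for 24 h to compound from DMSO stock, serially diluted to final […], with DMSO ≤1% final. MTT then added for 3 h, cells lysed, and formazan read at 590 nm. Blank-subtracted absorbance expressed as % of untreated control wells. Mean of at least three independent determinations.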
row,SMILES,viability at 12.5 µM
1,COc1ccc(/C=C/c2ccc(OC)c(O)c2)cc1,77%
2,COc1ccc(/C=C/c2cc(O)cc(O)c2)cc1 [RESVERATROL 4'-METHYL ETHER],87%
3,COc1ccc(/C=C\c2cc(O)cc(O)c2)cc1,96%
4,COc1ccc(/C=C/c2ccccc2OC)cc1,58%
5,COc1ccccc1/C=C/c1ccccc1OC,82%
6,COc1ccc(/C=C\c2ccc(OC)cc2)cc1,64%
7,COc1ccc(/C=C/c2c(OC)cccc2OC)cc1,90%
8,COc1ccc(/C=C/c2ccc(OC)cc2)cc1,67%
9,Oc1ccc(/C=C/c2cc(O)cc(O)c2)cc1 [RESVERATROL],80%
10,COc1ccc(/C=C/c2ccc(OC)cc2OC)cc1,58%
11,Oc1cc(O)cc(/C=C/c2ccccc2)c1 [PINOSYLVIN],61%
12,COc1ccc(/C=C/c2ccccc2O)cc1 [2-hydroxy-4'-methoxystilbene],80%
13,COc1ccc(/C=C/c2cccc(O)c2)cc1,81%
14,COc1ccc(/C=C/c2cccc(OC)c2)cc1,90%

# Tested on: not listed separately
# Experiment: Cytotoxicity against mouse Hepa 1c1c7 cells assessed as cell viability at 1 uM after 24 hrs by MTT assay
# Assay type: functional
# Settings: Hepa-1c1c7, 24 h, read-out: Activity
# Summary of the method: as §1
row,SMILES,viability at 1 µM
1,COc1ccc(/C=C\c2cccc(OC)c2)cc1,92%
2,"COc1ccc(/C=C\c2cc(OC)cc(OC)c2)cc1 [8Z-3,4',5-TRIMETHOXYSTILBENE]",82%
3,COc1ccc(/C=C/c2ccc(OC)c(OC)c2)cc1,100%
4,COc1ccc(/C=C/c2cc(OC)cc(OC)c2)cc1 [TRISMETHOXYRESVERATROL],94%
5,COc1ccc(/C=C\c2cc(OC)c(OC)c(OC)c2)cc1,88%
6,COc1ccc(/C=C/c2cc(OC)c(OC)c(OC)c2)cc1,86%
7,"COc1ccc(/C=C\c2ccc(OC)c(OC)c2)cc1 [7Z-3,4,4'-TRIMETHOXYSTILBENE]",86%
8,COc1ccc(/C=C\c2ccc(OC)cc2OC)cc1,85%
9,COc1ccc(/C=C\c2ccccc2OC)cc1,56%

# Tested on: not listed separately
# Experiment: Cytotoxicity against mouse Hepa 1c1c7 cells assessed as cell viability at 5 uM after 24 hrs by MTT assay
# Assay type: functional
# Settings: Hepa-1c1c7, 24 h, read-out: Activity
# Summary of the method: as §1
row,SMILES,viability at 5 µM
1,COc1ccc(/C=C\c2cccc(O)c2)cc1,90%
2,COc1ccc(/C=C\c2ccc(OC)c(O)c2)cc1,75%

# Tested on: not listed separately
# Experiment: Cytotoxicity against mouse Hepa 1c1c7 cells assessed as cell viability at 6.3 uM after 24 hrs by MTT assay
# Assay type: functional
# Settings: Hepa-1c1c7, 24 h, read-out: Activity
# Summary of the method: as §1
row,SMILES,viability at 6.3 µM
1,COc1ccc(/C=C/c2ccccc2OC)cc1,73%

# Tested on: Hepa 1c1c7
# Experiment: Induction of quinone reductase activity in mouse Hepa 1c1c7 cells at 6.3 uM after 24 hrs relative to control
# Assay type: cell-based
# Settings: not given
# Summary of the method: (§2)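 Cells seeded at 10⁴/well and grown 24 h in α-MEM with 10% FCS, 5% CO₂, 37 °C. They were then exposed 24 h to compound (DMSO ≤0.5% final), using the same concentration as the viability test. Lysis used digitonin/EDTA. MTT-coupled menadione reduction mix was added (Tris pH 7.4, FAD, G6P, NADP, G6PDH). Reaction stopped after 5 min with dicoumarol and read at 590 nm. Result is blank-corrected treated/control (0.5% DMSO) ratio, mean ± SD, n = 3. Lines 12-14 used the c1 mutant, which lacks CYP1A1-dependent AHH activity.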
row,SMILES,Activity
1,COc1ccc(/C=C/c2ccccc2OC)cc1,1.8

# Tested on: Hepa 1c1c7
# Experiment: Induction of quinone reductase activity in mouse Hepa 1c1c7 cells at 12.5 uM after 24 hrs relative to control
# Assay type: cell-based
# Settings: not given
# Summary of the method: as §2
row,SMILES,Activity
1,COc1ccc(/C=C/c2ccc(OC)c(O)c2)cc1,1.33
2,COc1ccc(/C=C/c2cc(O)cc(O)c2)cc1 [RESVERATROL 4'-METHYL ETHER],1.14
3,COc1ccc(/C=C\c2cc(O)cc(O)c2)cc1,1.04
4,COc1ccc(/C=C/c2ccccc2OC)cc1,2.04
5,COc1ccccc1/C=C/c1ccccc1OC,1.81
6,COc1ccc(/C=C\c2ccc(OC)cc2)cc1,1.06
7,COc1ccc(/C=C/c2c(OC)cccc2OC)cc1,1.92
8,COc1ccc(/C=C/c2ccc(OC)cc2)cc1,1.14
9,Oc1ccc(/C=C/c2cc(O)cc(O)c2)cc1 [RESVERATROL],1.24
10,COc1ccc(/C=C/c2ccc(OC)cc2OC)cc1,1.18
11,Oc1cc(O)cc(/C=C/c2ccccc2)c1 [PINOSYLVIN],1.07
12,COc1ccc(/C=C/c2ccccc2O)cc1 [2-hydroxy-4'-methoxystilbene],1.13
13,COc1ccc(/C=C/c2cccc(O)c2)cc1,1.08
14,COc1ccc(/C=C/c2cccc(OC)c2)cc1,1.44

# Tested on: Hepa 1c1c7
# Experiment: Induction of quinone reductase activity in mouse Hepa 1c1c7 cells at 1 uM after 24 hrs relative to control
# Assay type: cell-based
# Settings: not given
# Summary of the method: as §2
row,SMILES,Activity
1,COc1ccc(/C=C\c2cccc(OC)c2)cc1,< 1
2,"COc1ccc(/C=C\c2cc(OC)cc(OC)c2)cc1 [8Z-3,4',5-TRIMETHOXYSTILBENE]",< 1
3,COc1ccc(/C=C/c2ccc(OC)c(OC)c2)cc1,< 1
4,COc1ccc(/C=C/c2cc(OC)cc(OC)c2)cc1 [TRISMETHOXYRESVERATROL],< 1
5,COc1ccc(/C=C\c2cc(OC)c(OC)c(OC)c2)cc1,< 1
6,COc1ccc(/C=C/c2cc(OC)c(OC)c(OC)c2)cc1,< 1
7,"COc1ccc(/C=C\c2ccc(OC)c(OC)c2)cc1 [7Z-3,4,4'-TRIMETHOXYSTILBENE]",< 1
8,COc1ccc(/C=C\c2ccc(OC)cc2OC)cc1,< 1
9,COc1ccc(/C=C\c2ccccc2OC)cc1,< 1

# Tested on: Hepa 1c1c7
# Experiment: Induction of quinone reductase activity in mouse Hepa 1c1c7 cells at 5 uM after 24 hrs relative to control
# Assay type: cell-based
# Settings: not given
# Summary of the method: as §2
row,SMILES,Activity
1,COc1ccc(/C=C\c2cccc(O)c2)cc1,< 1
2,COc1ccc(/C=C\c2ccc(OC)c(O)c2)cc1,< 1

# Tested on: Hepa 1c1c7c1
# Experiment: Induction of quinone reductase in mouse mutant Hepa 1c1c7c1 cells at 12.5 uM after 24 hrs relative to control
# Assay type: cell-based
# Settings: not given
# Summary of the method: as §2
SMILES,fold induction,Activity
COc1ccc(/C=C/c2ccccc2OC)cc1,1.14,–
COc1ccccc1/C=C/c1ccccc1OC,< 1,–
COc1ccc(/C=C/c2c(OC)cccc2OC)cc1,–,1.05 µM
Oc1ccc(/C=C/c2cc(O)cc(O)c2)cc1 [RESVERATROL],1.16,–
COc1ccc(/C=C/c2cccc(OC)c2)cc1,< 1,–

# Tested on: Hepa 1c1c7
# Experiment: Induction of quinone reductase activity in mouse Hepa 1c1c7 cells assessed as concentration required to double the enzyme activity
# Assay type: cell-based
# Settings: not given
# Summary of the method: (§3)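 Hepa 1c1c7 wild-type or AHH-deficient c1 mutant cells, 10⁴ per well, grown for 24 h in α-MEM with 10% FCS at 37 °C and 5% CO₂, then exposed to compound from DMSO stock (final DMSO ≤0.5%) for 24 h. Cells were digitonin/EDTA-lysed and given an NADP/G6P-regenerating mix with FAD, MTT and menadione for 5 min. The reaction was stopped with dicoumarol and read at 590 nm; CD is the concentration doubling QR activity versus the DMSO control.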
row,SMILES,Activity
1,O=c1cc(-c2ccccc2)oc2ccc3ccccc3c12,0.028 µM
2,C[S+]([O-])CCCCN=C=S (stereo unspecified),0.26 µM

# Tested on: Hepa 1c1c7c1
# Experiment: Induction of quinone reductase activity in mouse mutant Hepa 1c1c7c1 cells assessed as concentration required to double the enzyme activity
# Assay type: cell-based
# Settings: not given
# Summary of the method: as §3
row,SMILES,Activity
1,O=c1cc(-c2ccccc2)oc2ccc3ccccc3c12,inactive
2,C[S+]([O-])CCCCN=C=S (stereo unspecified),0.28 µM

# Tested on: not listed separately
# Experiment: Cytotoxicity against mouse Hepa 1c1c7 cells assessed as cell viability at 25 uM after 24 hrs by MTT assay
# Assay type: functional
# Settings: Hepa-1c1c7, 24 h, read-out: Activity
# Summary of the method: as §1
row,SMILES,viability at 25 µM
1,Oc1ccc(/C=C/c2cc(O)cc(O)c2)cc1 [RESVERATROL],55%

# Tested on: Hepa 1c1c7
# Experiment: Induction of quinone reductase activity in mouse Hepa 1c1c7 cells at 25 uM after 24 hrs relative to control
# Assay type: cell-based
# Settings: not given
# Summary of the method: as §2
row,SMILES,Activity
1,Oc1ccc(/C=C/c2cc(O)cc(O)c2)cc1 [RESVERATROL],1.5
